Results as given in ChEMBL document CHEMBL4304784, “Discovery of new potent dual sigma receptor/GluN2b ligands with antioxidant property as neuroprotective agents” (Eur J Med Chem, 2019).
Values after ≈ are worked out from the molar mass of the structure shown.

Columns and labels:
[1] = Cytotoxicity against human HeLa cells assessed as decrease in cell viability incubated for 48 hrs by MTT assay; assay type: cell-based; settings: read-out: LD50
Outline: (§1)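 Cells kept in DMEM Glutamax with 10% FBS and antibiotic/antimycotic at 37 °C, 5% CO2. Seeded 24 h before dosing (SH-SY5Y at 2x10^3 cells/well). Compounds in DMSO serially diluted in medium, final DMSO 1.0%, exposure 48 h. MTT added for 4 h at 37 °C, read A595 minus A655. LD50 from linear regression of dose-log response curves; triplicates, three experiments, mean ± SEM.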

[2] = Selectivity ratio of Ki for sigma1 receptor in guinea pig brain membranes to Ki for sigma2 receptor in rat liver membranes; assay type: cell membranes
[3] = molecular target: Sigma non-opioid intracellular receptor 1 (Cavia porcellus, UniProt Q60492); assay: Displacement of [3H]-(+)-pentazocine from sigma1 receptor in guinea pig brain cortex membranes incubated for 120 mins by solid scintillation counting method; assay type: cell membranes
Chain of Sigma non-opioid intracellular receptor 1 (Q60492 whole entry): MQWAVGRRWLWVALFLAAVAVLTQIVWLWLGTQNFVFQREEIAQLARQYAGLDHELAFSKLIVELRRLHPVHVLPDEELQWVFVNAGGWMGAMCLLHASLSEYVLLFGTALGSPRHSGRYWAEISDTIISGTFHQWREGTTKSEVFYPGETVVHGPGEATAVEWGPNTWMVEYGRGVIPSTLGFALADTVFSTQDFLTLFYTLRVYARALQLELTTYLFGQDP
Outline: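 Guinea pig brain cortex membranes (about 100 µg protein) with 2 nM [3H]-(+)-pentazocine in 50 mM TRIS pH 7.4 at 37 °C. Non-specific binding defined with 10 µM unlabeled (+)-pentazocine. Six concentrations, 10^-5 to 10^-10 M, in duplicate. 120 min with shaking, filtration, solid scintillator counting.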

[4] = Selectivity ratio of Ki for sigma2 receptor in rat liver membranes to Ki for GluN1a/GluN2B (unknown origin) expressed in mouse L(tk-) cell membranes; assay type: cell-based
[5] = Cytotoxicity against human Hep3B cells assessed as cell viability at 10 uM incubated for 48 hrs by MTT assay relative to control; assay type: cell-based, Hep 3B2; settings: read-out: Activity
Outline: (§2)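 Cells kept in DMEM Glutamax with 10% FBS and antibiotic/antimycotic at 37 °C, 5% CO2. Plated at 2x10^3 cells/well 24 h before dosing. Compounds taken from DMSO and diluted in medium, final DMSO ≤1.0%. Exposure 48 h, then MTT added for 4 h at 37 °C. Read as A595 minus A655. Triplicates, at least three independent experiments, mean ± SEM.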

[6] = system: SH-SY5Y; assay: Neuroprotective activity against H2O2-induced toxicity in human SH-SY5Y cells assessed as cell viability at 25 uM pretreated for 48 hrs followed by H2O2 challenge and measured after 4 hrs by MTT assay (reference value: 18 +/- 2.64%); assay type: functional; settings: read-out: Activity
[7] = Cytotoxicity against human SH-SY5Y cells assessed as cell viability at 25 uM incubated for 48 hrs by MTT assay (reference value: 100 +/- 12.00%); assay type: cell-based; settings: read-out: Activity; outline: as §2
[8] = molecular target: T1, Sigma intracellular receptor 2 (Rattus norvegicus, UniProt Q5U3Y7); assay: Displacement of [3H]-di-o-tolylguanidine from sigma2 receptor in rat liver membranes in the presence of sigma1 receptor ligand (+)-pentazocine incubated for 120 mins by scintillation counting method; assay type: cell membranes
T1 sequence (Q5U3Y7 whole entry): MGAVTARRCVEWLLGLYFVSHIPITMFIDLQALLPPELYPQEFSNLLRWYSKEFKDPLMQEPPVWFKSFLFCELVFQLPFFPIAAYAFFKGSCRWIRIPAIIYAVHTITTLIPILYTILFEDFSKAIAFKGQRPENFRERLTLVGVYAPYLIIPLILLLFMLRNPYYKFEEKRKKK
Outline: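 Rat liver membranes (about 100 µg protein) with 3 nM [3H]di-o-tolylguanidine in 50 mM TRIS pH 8.0 containing 500 nM (+)-pentazocine, at rt. Non-specific binding defined with 10 µM unlabeled DTG. Concentrations 10^-5 to 10^-10 M, in duplicate. 120 min, filtration, scintillation counting. Three independent experiments, mean ± SEM.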

[9] = Cytotoxicity against human HeLa cells assessed as cell viability at 50 uM incubated for 48 hrs by MTT assay relative to control; assay type: cell-based; settings: read-out: Activity; outline: as §2
[10] = Antioxidant activity assessed as H2O2 radical scavenging activity; assay type: functional
Outline: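 Compounds at 0.05, 0.1, 0.2 and 0.4 mg/mL in phosphate buffer pH 7.4. 0.353 mL of 4 mM H2O2 in phosphate buffer added to 2.0 mL of each solution, absorbance read at 239 nm. Percent inhibition calculated from absorbances relative to control. Triplicate, mean ± SEM.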

[11] = Antioxidant activity assessed as ABTS radical scavenging activity incubated for 40 mins; assay type: functional
Outline: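 Test compound at 0.05, 0.1, 0.2 and 0.4 mg/mL (200 µL) added to 1.8 mL ethanolic ABTS 7mM. Incubated 40 min at room temperature, absorbance read at 735 nm against ABTS solution. Percent inhibition computed from absorbances and used to derive IC50. Triplicate, mean ± SEM; ascorbic acid as reference.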

[12] = Cytotoxicity against human HeLa cells assessed as cell viability at 10 uM incubated for 48 hrs by MTT assay relative to control; assay type: cell-based; settings: read-out: Activity; outline: as §2
[13] = Cytotoxicity against human SH-SY5Y cells assessed as decrease in cell viability incubated for 48 hrs by MTT assay; assay type: cell-based; settings: read-out: LD50; outline: as §1
[14] = Cytotoxicity against human Hep3B cells assessed as cell viability at 100 uM incubated for 48 hrs by MTT assay relative to control; assay type: cell-based, Hep 3B2; settings: read-out: Activity; outline: as §2
[15] = Cytotoxicity against human HeLa cells assessed as cell viability at 100 uM incubated for 48 hrs by MTT assay relative to control; assay type: cell-based; settings: read-out: Activity; outline: as §2
[16] = Cytotoxicity against human Hep3B cells assessed as cell viability at 25 uM incubated for 48 hrs by MTT assay relative to control; assay type: cell-based, Hep 3B2; settings: read-out: Activity; outline: as §2
[17] = Cytotoxicity against human SH-SY5Y cells assessed as cell viability at 100 uM incubated for 48 hrs by MTT assay (reference value: 100 +/- 12.00%); assay type: cell-based; settings: read-out: Activity; outline: as §2
[18] = Cytotoxicity against human Hep3B cells assessed as cell viability at 50 uM incubated for 48 hrs by MTT assay relative to control; assay type: cell-based, Hep 3B2; settings: read-out: Activity; outline: as §2
[19] = Cytotoxicity against human SH-SY5Y cells assessed as cell viability at 50 uM incubated for 48 hrs by MTT assay (reference value: 100 +/- 12.00%); assay type: cell-based; settings: read-out: Activity; outline: as §2
[20] = Cytotoxicity against human HeLa cells assessed as cell viability at 25 uM incubated for 48 hrs by MTT assay relative to control; assay type: cell-based; settings: read-out: Activity; outline: as §2
[21] = Cytotoxicity against human Hep3B cells assessed as decrease in cell viability incubated for 48 hrs by MTT assay; assay type: cell-based, Hep 3B2; settings: read-out: LD50; outline: as §1
[22] = Cytotoxicity against human SH-SY5Y cells assessed as cell viability at 10 uM incubated for 48 hrs by MTT assay (reference value: 100 +/- 12.00%); assay type: cell-based; settings: read-out: Activity; outline: as §2
[23] = molecular target: T2, Glutamate NMDA receptor; GRIN1/GRIN2B (Homo sapiens, UniProt Q05586+Q13224); assay: Displacement of [3H]ifenprodil from GluN1a/GluN2B (unknown origin) expressed in mouse L(tk-) cell membranes after 120 mins by solid scintillation counting method
Outline: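 Membranes (about 20 μg protein) from mouse L(tk-) cells stably carrying GluN1a/GluN2B, induced with 4 μM dexamethasone and 4 μM ketamine for 24 h. Incubated with 5 nM [3H]ifenprodil in 5 mM TRIS/1 mM EDTA pH 7.5 at 37 °C, 120 min. Non-specific binding defined with 10 μM ifenprodil.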

[24] = molecular target: T2, Glutamate NMDA receptor; GRIN1/GRIN2B; assay: Potency index, ratio of ifenprodil Ki to test compound Ki for displacement of [3H]ifenprodil from GluN1a/GluN2B (unknown origin) expressed in mouse L(tk-) cell membranes

| SMILES | CC50 at 48 h [1] [µM] | Ratio Ki [2] | Ki [3] [µM] | Ratio Ki [4] | viability at 48 h, 10 µM [5] [%] | viability at 25 µM [6] [%] | viability at 48 h, 25 µM [7] [%] | Ki [8] [µM] | viability at 48 h, 50 µM [9] [%] | IC50 [10] [µg/mL] | IC50 [11] [µg/mL] | viability at 48 h, 10 µM [12] [%] | CC50 at 48 h [13] [µM] | viability at 48 h, 100 µM [14] [%] | viability at 48 h, 100 µM [15] [%] | viability at 48 h, 25 µM [16] [%] | viability at 48 h, 100 µM [17] [%] | viability at 48 h, 50 µM [18] [%] | viability at 48 h, 50 µM [19] [%] | viability at 48 h, 25 µM [20] [%] | also measured |
| --- | --- | --- | --- | --- | --- | --- | --- | --- | --- | --- | --- | --- | --- | --- | --- | --- | --- | --- | --- | --- | --- |
| O=c1oc(-c2ccccc2)nn1CCCCN1CCN(C2CCCCC2)CC1 | 76 | 0.37 | 0.035 | 4 | 72 | 114 | 78 to 105 | 0.093 | 46 | 73.07 (≈ 190 µM) | 69.25 (≈ 180 µM) | 62 | 81 | 143 | 57 | 76 | 105 | 72 | 75 | 48 | CC50 at 48 h [21]: 71 µM; viability at 48 h, 10 µM [22]: 81%; Ki [23]: 0.023 µM |
| O=C1CCc2ccccc2N1CCCCN1CCC2(CC1)OCc1ccccc12 | 55 | 0.5 | 0.018 | 6.8 | 61 | 97 | 88 to 107 | 0.034 | 45 | 84.56 (≈ 217 µM) | 78.8 (≈ 202 µM) | 92 | 60 | 10 | 31 | 67 | 16 | 38 | 40 | 78 | CC50 at 48 h [21]: 50 µM; viability at 48 h, 10 µM [22]: 116%; Ki [23]: 0.005 µM |
| O=C1CCc2ccccc2N1CCCCN1CCN(C2CCCCC2)CC1 | 265 | 14 | 0.021 | 0.75 | 106 | 105 | 81 to 111 | 0.0015 | 79 | 38.29 (≈ 104 µM) | 35.79 (≈ 96.8 µM) | 83 | 493 | 52 | 94 | 70 | 99 | 48 | 86 | 75 | Ratio Ki [24]: 5; CC50 at 48 h [21]: 81 µM; viability at 48 h, 10 µM [22]: 91%; Ki [23]: 0.002 µM |
